Rpn11 inh = Rpn11 (human) deubiquitinase inhibition; 360,000 tested, 0.59% active; O00487; inhibition, % at 20 µM; human 26S proteasome, Ub4-pepOG fluorescence polarization; 20S core pre-blocked with epoxomicin;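 active = inhibition at 20 µM, scaled to each plate's controls, above about 33%, limit read from the data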
Target sequence (O00487 whole entry, looked up): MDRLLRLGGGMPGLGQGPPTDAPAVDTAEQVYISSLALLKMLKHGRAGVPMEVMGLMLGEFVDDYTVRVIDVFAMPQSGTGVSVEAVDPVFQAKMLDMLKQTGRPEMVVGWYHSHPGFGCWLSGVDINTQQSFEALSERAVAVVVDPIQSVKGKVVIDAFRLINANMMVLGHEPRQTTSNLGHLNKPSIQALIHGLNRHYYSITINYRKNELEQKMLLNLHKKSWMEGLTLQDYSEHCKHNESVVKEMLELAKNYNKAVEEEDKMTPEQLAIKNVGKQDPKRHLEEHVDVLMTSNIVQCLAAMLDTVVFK
CSN inh = CSN deneddylation inhibition; Q92905; Purified CSN, SCF-Nedd8-OG deneddylation, fluorescence polarization; inhibition, % at 12.5 µM; 360,000 tested, 0.38% active; AID 651999;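 active = pattern-corrected inhibition above about 35%, with an unprinted fluorescence ratio check between 0.5 and 1.5, limit read from the data, passing the limit was not always enough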;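 note: 0% = enzyme with substrate and 100% = substrate without enzyme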
Target sequence (Q92905 whole entry, looked up, one chain of several): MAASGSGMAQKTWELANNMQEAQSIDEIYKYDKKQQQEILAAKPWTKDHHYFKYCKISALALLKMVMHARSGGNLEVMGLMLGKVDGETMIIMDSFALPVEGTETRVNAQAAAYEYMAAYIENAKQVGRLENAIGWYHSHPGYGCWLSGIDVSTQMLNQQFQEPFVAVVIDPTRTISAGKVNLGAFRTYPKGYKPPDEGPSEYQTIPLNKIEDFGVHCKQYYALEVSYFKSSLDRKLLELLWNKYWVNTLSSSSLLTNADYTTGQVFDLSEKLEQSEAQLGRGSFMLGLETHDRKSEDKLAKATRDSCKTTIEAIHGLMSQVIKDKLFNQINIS
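Assay system: HEK293T-derived human Csn5 enzyme; quantity: 0.24 nM enzyme; medium: Tris/NaCl/DTT buffer, pH 7.5; also added: substrate SCFSkp2-Nedd8OG, 10 nM; doses: 12.5 µM compound; schedule: 90 min reaction at room temperature; signal: FP; read-out: % inhibition of substrate cleavage by Csn5; benchmarks: substrate-only high control, full reaction low control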
HNF4A DNA FP = change in binding of human HNF4 alpha to DNA; HNF4a-FITC DNA binding, fluorescence polarization, 1 h; activity change, % at 10 µM; 360,000 tested, 0.3% active; AID 1224865; in the data active = activity change above about 30%, passing the limit was not always enough
TPT1 inhibitor = C. albicans TPT1 enzyme inhibition | inhibition, % at 5 µM | recombinant caTPT1, FP RNA substrate dephosphorylation | 300,000 tested, 0.81% active;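 active = inhibition above the mean of all tested compounds plus 3 SD, set per screening campaign, cut at about 24% in these data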;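 note: plate controls were DMSO alone for no effect and ferristatin control at 100 nM for full effect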
Rpn11 inh conf = confirmation of human proteasome Rpn11 inhibitors; AID 602318; 1,900 tested, 29% active; shares compounds with Rpn11 inh; purified human 26S proteasome, Ub4-pepOG fluorescence polarization; proteasome pretreated with epoxomicin; inhibition, % at 20 µM
MMP-2 counter = counter-screen for RPN11 inhibitors: inhibition of human MMP-2; shares compounds with Rpn11 inh; recombinant MMP-2, FRET peptide cleavage fluorescence; inhibition, % at 20 µM; 1,900 tested, 4% active;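 note: human MMP-2 activated beforehand with APMA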
Thrombin FP = blocks bovine thrombin, flagging nonselective RPN11 hits | shares compounds with Rpn11 inh | bovine thrombin cleavage of Ub4-pepOG, fluorescence polarization | inhibition, % at 20 µM | 1,900 tested, 13% active;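 active = mean inhibition at least 40% at 20 µM, or signal 3 deviations below plate average, so some actives read negative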;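 note: plate controls were thrombin with DMSO for no effect and buffer wells lacking thrombin for full effect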
An asterisk follows results filed as active; · = no result shown; + = active, no number. Sampled rows, rich in hits. Any-hit rate of the full collection: about 1.5%. Cut-off read from the data, not from the text of the source, unless noted: active = inhibition above about 40%; inactive = the rest.

SMILES	Rpn11 inh	CSN inh	HNF4A DNA FP	TPT1 inhibitor	Rpn11 inh conf	MMP-2 counter	Thrombin FP
Cc1nn(-c2ccccc2)c(Cl)c1/C=C1\SC(=S)NC1=O	48.3*	17.8	31.2	14.1	-7.5	14.3	-7.0
O=C(Nc1ccc(-n2cnnn2)cc1)c1cn2ccccc2n1	87.1*	45.6*	21.0	0.7	35.9	-111.8	-14.7
Cc1cc(C)cc(NC(=O)Cn2nnc(C(=O)NCc3ccc4c(c3)OCO4)c2N)c1	157.1*	18.1	8.2	2.6	101.3*	14.2	-9.3
O=C(O)C(=O)/C(=C\c1ccc([N+](=O)[O-])cc1)c1ccc2ccccc2n1	39.4	17.6	16.6	16.5	·	·	·
CC1(C)CCC[C@@]2(C)CC=C(C(=O)O)[C@@H]3C[C@]312	7.8	-1.3	4.2	-1.7	·	·	·
N#CC1=C(N)SC(N)=C(C#N)C1c1ccc(C(F)(F)F)cc1	·	·	·	20.0	·	·	·
O=C(O)C(=O)/C(=C\c1ccsc1)c1ccc2ccccc2n1	-2.9	-2.4	3.4	-0.1	·	·	·
O=C(COc1ccc(Cl)cc1Br)Nc1cccc(S(=O)(=O)N2CCCC2)c1	1.3	-0.5	-1.5	·	·	·	·
Cc1csc(CNc2ncnc3ccc(-c4cccc(Cl)c4)cc23)c1	-2.7	8.0	-1.8	·	·	·	·
COc1ccccc1NC(=O)c1sc2ncn(CC(=O)Nc3ccccc3)c(=O)c2c1C	48.9*	6.0	11.0	3.7	27.5	18.0	8.8
C#CCOCCOCCOCCNc1nc(N2CCN(C(=O)CCCCCCCCCCNC(=O)[C@H](CCCCN)n3cc(CCO)nn3)CC2)nc(N2CCN(C(=O)CCCCCCCCCCNC(=O)[C@@H]([C@H](C)O)n3cc(C)nn3)CC2)n1	7.4	26.2	29.5	-2.3	·	·	·
O=C1/C(=C/C=C/c2ccccc2)Oc2c1ccc(O)c2CN1CCN(CCO)CC1	20.8	37.2	25.8	7.9	·	·	·
COc1cc(/C=C2\SC(=S)N(NC(=O)c3ccccc3OC)C2=O)ccc1O	75.4*	5.1	47.7*	·	19.5	12.0	-0.7
COC(=O)c1[nH]c2ccc(C)cc2c1NC(=O)CN1CCCc2ccccc21	66.4*	2.1	10.7	14.7	48.4*	-142.9	7.2
O=Nc1c2cc(-c3ccccc3)[nH]nc-2c2ccccc12	4.4	-6.8	-5.8	·	·	·	·
Cn1c(=O)c2[nH]c(Cc3cccc4ccccc34)nc2n(C)c1=O	1.1	1.7	-0.9	·	·	·	·
Cc1cc(C)n(CC(O)Cn2c3ccc(Br)cc3c3cc(Br)ccc32)c(=O)n1 (centres undefined)	18.4	9.0	1.4	-2.0	·	·	·
CCOC(=O)C1(C)CCN1C(=O)c1cc(OC)ccc1Br (centres undefined)	-1.0	-3.5	0.6	·	·	·	·
COC(=O)C[C@H]1CC[C@@H](NC(=O)Nc2c(C)noc2C)[C@@H](CO)O1	·	0.5	0.4	·	·	·	·
COc1ccc(CN2CCN(c3nc4ccccc4s3)CC2)cc1	-2.0	4.9	-1.5	·	·	·	·
Cc1ccc(N(Cc2ccccc2)C(=O)c2cc(S(=O)(=O)N3CCOCC3)ccc2Cl)cc1	18.0	-2.2	5.2	1.1	·	·	·
COc1ccc(N2CCc3c(C)nc4c(OC)cccc4c32)cc1	43.0*	9.7	4.9	-0.1	-15.4	-25.0	-2.5
Cn1c(-c2c(N)n(CCCc3ccccc3)c3nc4ccccc4nc23)nc2ccccc21	44.5*	9.5	17.2	·	35.4	-7.0	22.7
O=C(Nc1ccc2oc(-c3ccncc3)nc2c1)c1ccc(Br)o1	75.7*	6.2	1.5	-3.0	-13.3	8.0	-23.9
COc1ccc(-c2onc3ccc(Br)cc23)cc1	-171.6	-41.1	-58.3	-40.1	·	·	·
SMILES	Rpn11 inh	CSN inh	HNF4A DNA FP	TPT1 inhibitor	Rpn11 inh conf	MMP-2 counter	Thrombin FP
COC(=O)c1[nH]c2cc(C)ccc2c1NC(=O)CN1CCN(c2ccccc2OC)CC1	-2.5	-2.3	2.4	3.5	·	·	·
Cc1ccc2[nH]c(=O)c(C(c3nnnn3CC3CCCO3)N3CCOCC3)cc2c1 (centres undefined)	2.4	-1.1	-5.1	-2.8	·	·	·
CCCN(CCC)S(=O)(=O)c1ccc(C(=O)Nc2nc(-c3ccccc3)c(C(=O)OCC)s2)cc1	3.0	-3.5	-0.5	-2.2	·	·	·
CCOc1ccccc1NC(=O)C(OC(=O)c1ccc(NC(=O)CC#N)cc1)c1ccccc1 (centres undefined)	45.3*	2.1	11.9	8.2	27.5	4.6	6.6
Cc1cc(NS(=O)(=O)c2ccc(Nc3nc(-c4sc(N)nc4C)cs3)cc2)no1	55.4*	73.0*	2.6	14.2	23.9	28.4	-11.0
Cc1ccc(N=C2NC(=O)/C(=C\c3ccc(C)s3)S2)cc1	28.6	9.1	16.0	-0.6	·	·	·
Oc1cc(Br)ccc1C=Nc1ccc(N2CCCCC2)cc1	47.6*	-2.3	36.7*	0.2	24.7	-25.8	9.4
COc1cc(/C=C2/SC(=S)N(CC(=O)Nc3nc4ccccc4s3)C2=O)cc(OC)c1OC	50.8*	11.4	11.9	16.8	51.6*	16.2	28.1
O=C(Nc1ccc2c(c1)CCC2)c1ccc(Br)o1	96.7*	4.1	-5.4	-7.0	-19.1	10.7	-1.4
CCCOc1ccc(C(=O)NC(=S)N2CCN(c3cc4c(cc3F)c(=O)c(C(=O)O)cn4CC)CC2)cc1	154.3*	-1.4	-6.4	0.3	-7.2	-18.6	-10.4
CSc1ccc(/C=N/NC(=O)c2ccc(C)c(C)c2)cc1	60.6*	10.3	-1.1	-2.8	24.6	37.5	7.3
Cc1ccccc1-n1c(C)cc(/C=C2/C(=N)N3C(c4ccccc4)=CSC3=NC2=O)c1C	103.2*	28.1	16.6	8.8	27.1	22.7	28.7
N#C/C(=C\c1ccc(OC(=O)c2ccc(Cl)s2)cc1)c1nc2ccccc2[nH]1	49.0*	4.1	-6.5	-3.5	-11.9	0.1	-33.0
COc1ccc(Nc2nc3ccc(C)cc3cc2C#N)c(OC)c1	41.9*	1.9	-17.8	-3.0	-12.3	-14.5	-12.6
COCC(C)NC(=O)CCSc1nc(-c2ccc(OC)cc2)cc(C(F)(F)F)n1 (centres undefined)	85.8*	1.9	1.9	-1.2	-14.0	-22.4	-28.1
CCN(CC)S(=O)(=O)c1cccc(NC(=O)COc2ccc(F)cc2Br)c1	45.8*	-1.5	-4.1	-0.8	0.7	26.2	-3.3
N/C(=N\c1nc2c(c(=O)[nH]1)CCC2)Nc1cccc2ccccc12	36.1*	15.5	5.0	2.7	47.3*	-5.9	6.1
Cc1ccc(S(=O)(=O)N2CCOCC2)cc1NC(=O)COC(=O)CCC(=O)c1ccc(F)cc1	-5.6	-2.1	5.7	·	·	·	·
Fc1ccc(-c2nc3c4ccccc4ccn3c2Cc2cccc(Cl)c2)cc1	43.2*	0.7	9.9	·	67.7*	3.7	73.9*
Oc1[nH]c2ccccc2c1N=Nc1nc2ccccc2s1	38.7*	4.3	2.5	9.7	14.0	-15.8	33.2
Cc1cc(/C=C2\C(=N)N3N=C(c4ccco4)SC3=NC2=O)c(C)n1Cc1ccccc1	10.4	14.0	-12.0	12.6	·	·	·
CC(C)(C)C(=O)Nc1ccc(/C=C/C(=O)c2ccco2)cc1	4.6	7.0	2.3	1.3	·	·	·

Screening results as filed in PubChem.
